According to ChEMBL document CHEMBL3525963, “Tissue distribution and elimination of [14C]apixaban in rats” (Drug Metab Dispos, 2011):

What was measured:
Assay type in all cases: ADME, organism-based
Details in all cases: in vivo
[1] = test system: Pancreas; assay: Biodistribution in pregnant Sprague-Dawley rat pancreas at 5 mg/kg, po administered as single dose measured after 4 hrs; design: dose 5 mg/kg, dosed compound name [14C]-apixaban, route oral
[2] = test system: Rattus norvegicus; assay: Biodistribution in female Sprague-Dawley rat pituitary gland at 5 mg/kg, po administered as single dose measured after 24 hrs; design: dose 5 mg/kg, dosed compound name [14C]-apixaban, route oral
Outline: (§1)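 Quantitative whole-body autoradiography was run after a single 5 mg/kg (100 μCi/kg) oral gavage to fasted female or pregnant SD rats, one rat per time point. Carcasses were frozen in hexane/dry ice, and 40 µm sagittal sections were dried at −20°C for at least 48 h. Sections were exposed to a phosphor plate alongside [14C]glucose standards (0.001–6.5 µCi/g). Results are µg eq/g, with LLOQ 0.037 µg eq/g.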

[3] = test system: Heart; assay: Biodistribution in male Sprague-Dawley rat heart at 5 mg/kg, po administered as single dose measured after 8 hrs; design: dose 5 mg/kg, dosed compound name [14C]-apixaban, route oral
Outline: (§2)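 [14C]apixaban (1.0 mg/mL, 20 μCi/mL) in 0.5% Tween 80 in Labrafil, given by oral gavage at 100 μCi/kg to male rats (225-252 g) fasted overnight through 4 h post-dose. One rat per time point. Carcasses frozen in hexane/dry ice and cut into 40 µm sagittal sections. QWBA read on phosphor plates against [14C]glucose standards, reported as µg eq/g. LLOQ 0.037 µg eq/g.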

[4] = test system: Harderian gland; assay: Biodistribution in male Sprague-Dawley rat harderian gland at 5 mg/kg, po administered as single dose measured after 4 hrs; design: dose 5 mg/kg, dosed compound name [14C]-apixaban, route oral
Outline: (§3)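 [¹⁴C]Apixaban given by oral gavage at 5 mg/kg (100 μCi/kg) in 0.5% Tween 80 in Labrafil (1.0 mg/mL dosing solution) to rats fasted overnight through 4 h post-dose. One rat per time point; carcass frozen in hexane/dry ice. Quantitative whole-body autoradiography used 40 µm sagittal sections and a phosphor imaging plate calibrated with [¹⁴C]glucose standards (0.001–6.5 μCi/g). Read-out in µg eq apixaban/g; LLOQ 0.037 μg eq/g.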

[5] = test system: Adrenal gland; assay: Biodistribution in female Sprague-Dawley rat adrenal gland at 5 mg/kg, po administered as single dose measured after 24 hrs; design: dose 5 mg/kg, dosed compound name [14C]-apixaban, route oral; outline: as §1
[6] = test system: Rattus norvegicus; assay: Biodistribution in female Sprague-Dawley rat bone marrow at 5 mg/kg, po administered as single dose measured after 8 hrs; design: dose 5 mg/kg, dosed compound name [14C]-apixaban, route oral
Outline: (§4)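 [14C]apixaban (20 μCi/mL in dosing solution) in 0.5% Tween 80 in Labrafil given by oral gavage to fasted female rats, 206-213 g, at 100 μCi/kg. One rat per time point was euthanized and snap-frozen. Sagittal 40 µm whole-body sections were read by QWBA phosphor imaging against [14C]glucose standards. Results are in µg eq apixaban/g, with LLOQ 0.037 μg eq/g.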

[7] = test system: Rattus norvegicus; assay: Biodistribution in male Sprague-Dawley rat salivary gland at 5 mg/kg, po administered as single dose measured after 0.5 hrs; design: dose 5 mg/kg, dosed compound name [14C]-apixaban, route oral
[8] = test system: Muscle tissue; assay: Biodistribution in male Sprague-Dawley rat muscle at 5 mg/kg, po administered as single dose measured after 0.5 hrs; design: dose 5 mg/kg, dosed compound name [14C]-apixaban, route oral; outline: as §2
[9] = test system: Muscle tissue; assay: Biodistribution in female Sprague-Dawley rat muscle at 5 mg/kg, po administered as single dose measured after 1 hr; design: dose 5 mg/kg, dosed compound name [14C]-apixaban, route oral; outline: as §3
[10] = Drug metabolism in Sprague-Dawley rat milk assessed as apixaban level at 5 mg/kg, po after 1 to 24 hrs by HPLC method; design: dose 5 mg/kg, dosed compound name [14C]-apixaban, route oral
Outline: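 After a 5 mg/kg oral dose, samples were radioprofiled by HPLC. The column was C18 with a 0.4% formic acid (pH 3.2)/acetonitrile gradient at 0.7 mL/min. Fractions were collected every 0.25 min and counted for radioactivity. Peaks were identified by ESI LC/MS/MS against synthetic standards. Milk was taken at 1, 6, 12 and 24 h.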

[11] = test system: Rattus norvegicus; assay: Biodistribution in fetal brain of pregnant Sprague-Dawley rat at 5 mg/kg, po administered as single dose measured after 24 hrs; design: dose 5 mg/kg, dosed compound name [14C]-apixaban, route oral; outline: as §1
[12] = test system: Blood; assay: Biodistribution in female Sprague-Dawley rat blood at 5 mg/kg, po administered as single dose measured after 4 hrs; design: dose 5 mg/kg, dosed compound name [14C]-apixaban, route oral; outline: as §3
[13] = test system: Pancreas; assay: Biodistribution in male Sprague-Dawley rat pancreas at 5 mg/kg, po administered as single dose measured after 8 hrs; design: dose 5 mg/kg, dosed compound name [14C]-apixaban, route oral; outline: as §2
[14] = test system: Rattus norvegicus; assay: Biodistribution in fetal liver of pregnant Sprague-Dawley rat at 5 mg/kg, po administered as single dose measured after 24 hrs; design: dose 5 mg/kg, dosed compound name [14C]-apixaban, route oral
Outline: (§5)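 Fasted pregnant SD rats (n=6, 270-319 g) each received one oral gavage dose of [14C]apixaban, 5 mg/kg (100 μCi/kg), in 0.5% Tween 80/Labrafil. One rat was killed at each of 0.5, 1, 4, 8, 24 and 48 h. Carcasses were frozen in hexane/dry ice, cut into 40 µm sagittal sections, exposed to phosphor plates and quantified against [14C]glucose standards as µg eq/g. LLOQ was 0.037 µg eq/g.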

[15] = test system: Thymus; assay: Biodistribution in pregnant Sprague-Dawley rat thymus at 5 mg/kg, po administered as single dose measured after 0.5 hrs; design: dose 5 mg/kg, dosed compound name [14C]-apixaban, route oral
[16] = test system: Plasma; assay: AUC (0 to t) in lactating Sprague-Dawley rat plasma at 5 mg/kg, po administered as single dose; design: dose 5 mg/kg, dosed compound name [14C]-apixaban, route oral
Outline: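 Fasted lactating SD rats received 5 mg/kg [14C]apixaban orally (formulation 5.0 mg/mL, 20 μCi/mL). Oxytocin was injected subcutaneously 15 min before collection, and 1 mL milk was taken under anesthesia by milking machine. Sampling was predose and at 0.5–24 h, 3 rats per time point. Plasma was obtained at 1300g for 10 min. Duplicate 50–100 µL aliquots were counted by LSC for 10 min. AUC was calculated in WinNonlin.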

[17] = test system: Brain; assay: Biodistribution in female Sprague-Dawley rat brain at 5 mg/kg, po administered as single dose measured after 72 hrs; design: dose 5 mg/kg, dosed compound name [14C]-apixaban, route oral
Outline: (§6)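 [14C]Apixaban (1.0 mg/mL, 20 μCi/mL in 0.5% Tween 80 in Labrafil) given as a single oral gavage of 5 mg/kg (100 μCi/kg) to fasted female SD rats, one rat per time point. Carcasses were frozen in hexane/dry ice and cut into 40 µm sagittal sections for QWBA against [14C]glucose standards. Brain radioactivity is reported as µg eq/g, with LLOQ 0.037 µg eq/g.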

[18] = test system: Rattus norvegicus; assay: Biodistribution in fetal blood of pregnant Sprague-Dawley rat at 5 mg/kg, po administered as single dose measured after 48 hrs; design: dose 5 mg/kg, dosed compound name [14C]-apixaban, route oral; outline: as §1
[19] = test system: Rattus norvegicus; assay: Biodistribution in fetal liver of pregnant Sprague-Dawley rat at 5 mg/kg, po administered as single dose measured after 48 hrs; design: dose 5 mg/kg, dosed compound name [14C]-apixaban, route oral; outline: as §5
[20] = test system: Lung; assay: Biodistribution in female Sprague-Dawley rat lung at 5 mg/kg, po administered as single dose measured after 4 hrs; design: dose 5 mg/kg, dosed compound name [14C]-apixaban, route oral; outline: as §3
[21] = test system: Brain; assay: Biodistribution in pregnant Sprague-Dawley rat brain at 5 mg/kg, po administered as single dose measured after 4 hrs; design: dose 5 mg/kg, dosed compound name [14C]-apixaban, route oral
[22] = test system: Blood; assay: AUC (0 to infinity) in male Sprague-Dawley rat blood at 5 mg/kg, po administered as single dose; design: time infinity, dose 5 mg/kg, dosed compound name [14C]-apixaban, route oral
[23] = test system: Rattus norvegicus; assay: Biodistribution in female Sprague-Dawley rat pituitary gland at 5 mg/kg, po administered as single dose measured after 4 hrs; design: dose 5 mg/kg, dosed compound name [14C]-apixaban, route oral; outline: as §4
[24] = test system: Pancreas; assay: Biodistribution in male Sprague-Dawley rat pancreas at 5 mg/kg, po administered as single dose measured after 0.5 hrs; design: dose 5 mg/kg, dosed compound name [14C]-apixaban, route oral; outline: as §2
[25] = test system: Brain; assay: Biodistribution in female Sprague-Dawley rat brain at 5 mg/kg, po administered as single dose measured after 0.5 hrs; design: dose 5 mg/kg, dosed compound name [14C]-apixaban, route oral; outline: as §6

Radiolabel recovery [1]: 0.99 ugequiv/g
Radiolabel recovery [2]: Not detected assumed BLQ
Radiolabel recovery [3]: 0.08 ugequiv/g
Radiolabel recovery [4]: 0.42 ugequiv/g
Radiolabel recovery [5]: Not detected assumed BLQ
Radiolabel recovery [6]: 0.15 ugequiv/g
Radiolabel recovery [7]: 0.3 ugequiv/g
Radiolabel recovery [8]: 0.2 ugequiv/g
Radiolabel recovery [9]: 0.27 ugequiv/g
Compound recovery [10]: > 96%
Radiolabel recovery [11]: Not detected assumed BLQ
Radiolabel recovery [12]: 0.35 ugequiv/g
Radiolabel recovery [13]: 0.12 ugequiv/g
Radiolabel recovery [15]: 0.38 ugequiv/g
AUCt [16]: 3420 ngequiv.hr/g
Radiolabel recovery [17]: < 0.037 ugequiv/g
Radiolabel recovery [18]: Not detected assumed BLQ
Radiolabel recovery [20]: 0.51 ugequiv/g
Radiolabel recovery [21]: < 0.037 ugequiv/g
AUC [22]: 4300 ngequiv.hr/g
Radiolabel recovery [23]: 0.48 ugequiv/g
Radiolabel recovery [24]: 0.47 ugequiv/g
Radiolabel recovery [25]: < 0.037 ugequiv/g
SMILES: COc1ccc(-n2nc(C(N)=O)c3c2C(=O)N(c2ccc(N4CCCC[14C]4=O)cc2)CC3)cc1
Radiolabel recovery [14]: Not sampled as not visualised in autoradiograph
Radiolabel recovery [19]: Not sampled as not visualised in autoradiograph
